# Measured values of several laboratories.
# Each line is one published result; the experiments were not run side by side.
# Target: Adenosine receptor A1 (ADORA1, Homo sapiens, UniProt P30542)
# Sequence (P30542 1-326, as in one of the studies): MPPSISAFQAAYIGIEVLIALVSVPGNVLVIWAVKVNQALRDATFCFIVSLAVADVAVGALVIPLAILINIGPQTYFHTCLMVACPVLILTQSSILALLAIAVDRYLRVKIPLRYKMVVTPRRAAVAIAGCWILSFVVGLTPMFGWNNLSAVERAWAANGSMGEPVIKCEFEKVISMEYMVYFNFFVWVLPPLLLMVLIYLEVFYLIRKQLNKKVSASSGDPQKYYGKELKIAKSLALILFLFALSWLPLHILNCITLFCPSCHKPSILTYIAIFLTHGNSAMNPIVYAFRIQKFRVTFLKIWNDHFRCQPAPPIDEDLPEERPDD
SMILES,effect on,technique,setting,Ki
OC[C@@]12C[C@@H]1[C@@H](n1cnc3c(NC(C4CCCC4)C4CCCC4)nc(Cl)nc31)[C@H](O)[C@@H]2O,ligand displacement,radioligand,,436 nM
CNC(=O)[C@@]12C[C@@H]1[C@@H](n1cnc3c(NCCc4ccc(O)c(OC)c4)nc(C#Cc4ccc(Cl)s4)nc31)[C@H](O)[C@@H]2O,cell-free assay,radioligand,,43 nM
COc1cccc(Cn2c(=O)n(CC3CC3)c(=O)c3c2nc2cc(OC)ccn23)c1,ligand displacement,radioligand,cell membranes,209 nM
C=CN1CCCn2c1nc1c2c(=O)n(C)c(=O)n1C,ligand displacement,radioligand,cell membranes,> 10000 nM
CNC(=O)[C@@]12C[C@@H]1[C@@H](n1cnc3c(NCc4cn(-c5ccc(F)c(N)c5)nn4)nc(Cl)nc31)[C@H](O)[C@@H]2O,ligand displacement,radioligand,cell membranes,1670 nM
CCNC(=O)C1OC(n2cnc3c(N)nc(NN=CC4CCC=CO4)nc32)C(O)C1O (centres unmarked),ligand displacement,radioligand,cell membranes,76.4 nM
CNC(=O)[C@@]12C[C@@H]1[C@@H](n1cnc3c(NCc4cccc(C#CCCCCCc5cn(-c6ccc(F)c(N)c6)nn5)c4)nc(Cl)nc31)[C@H](O)[C@@H]2O,ligand displacement,radioligand,cell membranes,3780 nM
O[C@@H]1[C@H](O)CO[C@H]1n1cnc2c(NCc3cccc(I)c3)ncnc21,ligand displacement,radioligand,cell membranes,2080 nM
C#CCNc1nc(Cl)nc2c1ncn2[C@H]1[C@H](O)[C@H](O)[C@]2(C(=O)NC)C[C@H]12,ligand displacement,radioligand,cell membranes,400 nM
CCCCCCN1CCCn2c1nc1c2c(=O)n(C)c(=O)n1C,ligand displacement,radioligand,cell membranes,3800 nM
CCCC[C@H](NC(=O)[C@H](C)c1c(C)[nH]c2ccc(O)cc12)c1ncc(-c2cc3ccccc3nc2OC)[nH]1,cell-free assay,,,1590 nM
